Rows were chosen to be rich in hits. Some 12% of all compounds tested hit in one or more screens of this group.
Dynein cargo inh: dynein cargo transport inhibition; 220,000 compounds, 0.47% hits; z-score, hits read low; AID 1381; 3617.4 mouse cells, GR-EGFP nuclear translocation imaging; test concentration mostly 20 µM; stimulated with dexamethasone, 1 µM; stronger effect = lower value;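 active = plate z-score of nuclear minus cytoplasmic receptor signal below a set negative limit, without overly bright fluorescence or cell loss, cut at about -3.5 in these data, passing the limit was not always enough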;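 also: z-score of nuclear minus cytoplasmic ring GR-EGFP intensity difference per well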
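Buffer or medium: tet-free medium with charcoal-stripped serum / Also added: dexamethasone agonist, 1.0 µM final, for 30 min / Timing: induction 48 h, compound 1 h, agonist 30 min / Measured by: high-content fluorescence imaging after fixation / Read-out: nuclear-to-cytoplasmic GR-EGFP distribution per well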
b-catenin transl: alters nuclear translocation of beta-catenin in HeLa cells; immunofluorescence imaging; nuclear translocation activity, % at 5 µM; 190,000 compounds, 0.3% hits;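 active = nuclear translocation activity above 50% at 5 µM, with a well cell count of 50 or more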;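 also: per-cell ratio of nuclear to cytoplasmic median beta-catenin stain intensity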
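assay system = human HeLa cells, endogenous beta-catenin | times = compound treatment 24 h, 37°C, 5% CO2 | detection = Anti-beta-catenin immunofluorescence on PFA-fixed, Triton-permeabilized cells, DAPI nuclei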
Autophagy HCS: alters autophagy in cells. MEF GFP-LC3 puncta imaging; test concentration mostly 10 µM. calls only at 10 µM (by protocol). 190,000 compounds, 0.98% hits;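 active = percentage of spot-positive cells more than 3 SD above its plate mean, without a fluorescence outlier flag or 80% toxicity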
MT stabilize HCS: microtubule stabilization, imaging screen. 200,000 compounds, 0.83% hits. % tubulin-high responders, % at 10 µM. HeLa tubulin immunostaining HCS, 24 h; share of cells brighter than vehicle mean+2SD;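 active = plate Z-score above 3 for both tubulin-high and condensed-nucleus cell shares, with cell loss under 80%, at 10 µM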;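 also: anti alpha tubulin signal scored within the nucleus-defined area of each cell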
CHOP inhibitor: inhibitors of CHOP induction in ER stress response | inhibition, % at 10 µM | 220,000 compounds, 3.8% hits | CHO-K1 CHOP-promoter luciferase, tunicamycin-induced, 15-18 h;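 active = compounds that reduced the stress-induced luciferase reporter signal by more than about 70% of percent inhibition, limit read from the data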
Lmaj promast: inhibitors of Leishmania major promastigote growth; Leishmania major promastigotes, resazurin fluorescence viability; inhibition, % at 10 µM; 200,000 compounds, 9% hits; in the data active = inhibition above about 50%;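 also: promastigotes grown with compound for 44 hours at 28 °C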
Large screens that a line does not name were inactive.

CN1CCN(c2ccc([N+](=O)[O-])c(N3CCCCC3)c2)CC1	Lmaj promast 93.7
O=[N+]([O-])c1ccc(N2CCNCC2)c2ncccc12	none
CN1C(=O)C(=Cc2ccccc2OCCOc2ccc([N+](=O)[O-])cc2)C(=O)N(C)C1=O	Lmaj promast 78 (no result: b-catenin transl)
N#CC1=C(N)Oc2cc(O)ccc2C1c1ccc2c(c1)OCO2 (stereo unspecified)	none
COc1ccc(OCC#CCN2CCCCCC2)cc1	Lmaj promast 85
CCOC(=O)c1c(NC(=O)C(c2ccccc2)c2ccccc2)sc2c1C1CCN2CC1	Lmaj promast 100
CC(C)CC(=O)NC(Oc1ccc(Cl)cc1)C(Cl)(Cl)Cl (stereo unspecified)	CHOP inhibitor 72.0
CCN1CCN(Cc2ccc(OC(F)(F)F)cc2)CC1	Lmaj promast 88.9
O=C(c1ccc(Cl)cc1)C1CCCN(C2CCSCC2)C1 (stereo unspecified)	Lmaj promast 91.2
O=C(Cc1ccc([N+](=O)[O-])cc1)N1CCN(Cc2ccc3c(c2)OCO3)CC1	none (no result: Autophagy HCS, MT stabilize HCS, Lmaj promast)
CC(=O)OC1(Cc2ccccc2)CN2CCC1c1ccccc12 (stereo unspecified)	Lmaj promast 62.7
COc1cc2c(cc1OC)C(C(=O)NCCC(C)C)C1CCCCN1C2=O (stereo unspecified)	none
O=C(c1ccc2nc3ccc(Cl)cc3c(=O)n2c1)N1CCC2(CC1)OCCO2	none (no result: b-catenin transl, CHOP inhibitor)
O=C1NC(=O)N(CCC2=CCCCC2)C(=O)/C1=C\c1cccs1	CHOP inhibitor 93.9, Lmaj promast 55.0
O=[N+]([O-])c1cc(F)c(N2CCCCCC2)cc1N1CCNCC1	Lmaj promast 100.6
COc1ccc(C(=O)C2CCCN(Cc3cnc(C)s3)C2)c(OC)c1 (stereo unspecified)	Lmaj promast 87
COc1cccc(-n2c(CN3CCN(C)CC3)nc3ccc([N+](=O)[O-])cc3c2=O)c1	none
Cc1[nH]c2c(Cl)cccc2c1CCN	Lmaj promast 56 (no result: CHOP inhibitor)
COc1c(C)cc(C(=O)C2CCCN(Cc3cccc(C)n3)C2)cc1C (stereo unspecified)	none
CNc1cc(N2CCNCC2)ccc1[N+](=O)[O-]	none
Cc1ccc(OCC(=O)N2CCN(Cc3ccc([N+](=O)[O-])cc3)CC2)cc1	none (no result: Autophagy HCS, MT stabilize HCS, Lmaj promast)
Cc1ccc(-n2nc(C)c3c2NC(=O)CSC3c2ccc3c(c2)OCO3)cc1 (stereo unspecified)	none
CC12CN3CCN(C1)CC(C)(C3)C2=NO	none
CN1CCN(c2cn[nH]c(=O)c2Cl)CC1	none
COc1ccc(C2SCC(=O)Nc3c2c(C)nn3-c2ccccc2)cc1 (stereo unspecified)	Lmaj promast 99.8
Cc1ccc(-c2cc(C(F)F)n3ncc(C(=O)N4CCC5(CC4)OCCO5)c3n2)cc1	none
Cc1ncc(CN2CCCC(C(=O)c3cccc(Cl)c3)C2)s1 (stereo unspecified)	Lmaj promast 85
CCCCCCOc1ccc(CN2CCN(CC)CC2)cc1	Lmaj promast 97.1 (no result: b-catenin transl)
CCOC(=O)C(O)(c1ccc(N(CC)S(=O)(=O)c2ccccc2)cc1)C(F)(F)F (stereo unspecified)	Lmaj promast 99.6
COc1ccc(C(=O)C2CCCN(Cc3ccon3)C2)cc1OC (stereo unspecified)	none
COc1cc(CN=C(C)c2c(O)n(C3CCCCC3)c(=O)[nH]c2=O)cc(OC)c1	none (no result: Autophagy HCS, MT stabilize HCS, Lmaj promast)
Cc1ccc(N/N=C/c2c(O)n(-c3ccccc3)c(=O)[nH]c2=O)cc1	Lmaj promast 92
Cc1ncc(CN2CCCC(C(=O)c3ccc(C(C)(C)C)cc3)C2)s1 (stereo unspecified)	Lmaj promast 91
O=c1[nH]c(=O)n(Cc2ccccc2Cl)c(O)c1/C=C1/C=CC=N1	MT stabilize HCS 29.2
CCCCn1c(O)c(C(CC)=NCc2cc(OC)cc(OC)c2)c(=O)[nH]c1=O	Lmaj promast 100
O=C(Cc1ccc(Br)cc1)N1CCN(Cc2ccccc2)CC1	Lmaj promast 87.4 (no result: b-catenin transl)
CC(C)Oc1ccc(CCN)cc1Cl	none
CCCCOc1ccc(CCN)cc1Cl	Lmaj promast 89
O=c1c2ccccc2nc(N2CCCC2)n1-c1ccc(Cl)cc1	none
Cn1cccc1/C=C1\C(=O)NC(=O)N(CCC2=CCCCC2)C1=O	none
COc1ccc(C(=O)C2CCCN(Cc3ccccn3)C2)c(OC)c1 (stereo unspecified)	none
O=c1[nH]c(=S)n(CCC2=CCCCC2)c(O)c1C=NC1CCN(Cc2ccccc2)CC1	CHOP inhibitor 81
CCOc1cc(CNCCc2c[nH]c3ccccc23)cc(Cl)c1OCC	CHOP inhibitor 80
CN1CCN(c2ccc([N+](=O)[O-])c(N)c2)CC1	Lmaj promast 52.0
CCCCn1c(O)c(C(C)=Nc2ccc(C(=O)O)cc2)c(=O)[nH]c1=O	none
CC1OC1P(=O)(O)O (stereo unspecified)	none (no result: Dynein cargo inh, b-catenin transl, Autophagy HCS, MT stabilize HCS, Lmaj promast)
C(#CCN1CCCCC1)COCc1ccccc1	Lmaj promast 89
CCN(c1ccc(C(O)(C(=O)OC)C(F)(F)F)cc1)S(=O)(=O)c1ccccc1 (stereo unspecified)	Lmaj promast 98.8
Oc1c(Br)cc(Br)cc1CN1CCN(Cc2ccccc2)CC1	Lmaj promast 73.5
COc1ccc(/C=C2/C(=O)NC(=O)N(C3CCCCC3)C2=O)cc1CSc1ccccn1	none
CN1CCN(c2ccc([N+](=O)[O-])c(SCCO)c2)CC1	none
N#Cc1cc2c(nc1SCC(=O)Nc1cc(Cl)ccc1Cl)C1CCN2CC1	none
O=C(CCN1CCOCC1)NCC(=O)Nc1ccc(Br)cc1C(=O)c1ccccc1	none
Cc1ccc(O)c(C(=O)c2cc(C(=O)NCc3ccccc3)c(=O)n(Cc3ccccc3)c2)c1	Lmaj promast 78
O=c1c2ccccc2nc(/C=C/c2ccc(O)cc2)n1-c1cccc(O)c1	CHOP inhibitor 71.0
CCOC(=O)c1[nH]ncc1CN1CCCC(C(=O)c2cccc(Cl)c2)C1 (stereo unspecified)	none (no result: Autophagy HCS, MT stabilize HCS, Lmaj promast)
O=[N+]([O-])c1ccc(N2CCNCC2)cc1NCc1ccco1	Lmaj promast 100.6 (no result: b-catenin transl)
COc1cc2c(cc1OC)[C@@H]1C(=O)c3ccc4c(c3O[C@@H]1CO2)C[C@H](C(C)C)O4	CHOP inhibitor 78.5 (no result: Autophagy HCS, MT stabilize HCS, Lmaj promast)
O=C(CF)NC(Nc1cccc2cccnc12)C(Cl)(Cl)Cl (stereo unspecified)	none
Cc1ccc(-n2c(O)c(/C=N/c3ncc(Br)cc3Br)c(=O)[nH]c2=O)cc1	CHOP inhibitor 74
CCCCn1c(O)c(C(C)=NCc2cc(OC)cc(OC)c2)c(=O)[nH]c1=O	none
CCOC(=O)c1c(NC(=O)c2c(N)n(CCCOC)c3nc4ccccc4nc23)sc2c1CCCC2	none
O=c1[nH]c(=S)n(CCC2=CCCCC2)c(O)c1/C=N/Nc1ccccc1	CHOP inhibitor 73 (no result: Autophagy HCS, MT stabilize HCS, Lmaj promast)
